# Results published in ChEMBL document CHEMBL1138559, “Synthesis and in vitro anti-HIV evaluation of a new series of 6-arylmethyl-substituted S-DABOs as potential non-nucleoside HIV-1 reverse transcriptase inhibitors” (Eur J Med Chem, 2009).
# What was measured:
# [1] = tested on: Human immunodeficiency virus 1; assay: Antiviral activity against HIV1 3B infected in human MT4 cells assessed as inhibition of virus-induced cytopathic effect after 4 days by MTT assay; type: functional, organism-based; details: Human immunodeficiency virus 1, 3B, MT4, 96 h
# Summary of the method: (§1)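 MT-4 cells at 1 × 10^5 cells/mL infected at MOI 0.02 (virus stocks titrated in MT-4, as CCID50), then put at once into wells with serial compound dilutions (DMSO stocks, 50 mM or higher). Incubation 4 days, 37 °C. Viable cells counted by MTT. IC50 taken as concentration protecting 50% of infected cells.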
# [2] = Cytotoxicity against human MT4 cells by MTT assay; type: cell-based
# Summary of the method: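 Uninfected MT-4 cells run in parallel with the antiviral plates, with serial compound dilutions from DMSO stocks (50 mM or higher), for 4 days at 37 °C. Viability read by MTT. CC50 is the concentration that lowers viability of uninfected cells by 50%.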
# [3] = tested on: Human immunodeficiency virus 2; assay: Antiviral activity against HIV2 ROD infected in human MT4 cells assessed as inhibition of virus-induced cytopathic effect after 4 days by MTT assay; type: functional, organism-based; details: Human immunodeficiency virus 2, ROD, MT4, 96 h; summary of the method: as §1
# [4] = Selectivity index, ratio of CC50 for human MT4 cells to IC50 for HIV1 3B; type: functional
# Summary of the method: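 Ratio CC50/IC50. CC50 comes from MTT viability of uninfected MT-4 cells, and IC50 from MTT protection of HIV-1-infected MT-4 cells (MOI 0.02). Both were read after 4 days at 37 °C in parallel assays.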
SMILES,IC50 [1] [µM],CC50 [2] [µM],IC50 [3] [µM],Ratio CC50/IC50 [4]
CCc1c(Cc2c(Cl)cccc2Cl)nc(SCc2ccc([N+](=O)[O-])cc2)[nH]c1=O,0.36,> 278,> 278,>772
CCc1c(Cc2c(Cl)cccc2Cl)nc(SCc2ccc(OC)cc2)[nH]c1=O,0.16,> 287,> 287,>1793
COc1ccc(CSc2nc(Cc3ccc(-c4ccccc4)cc3)c(C)c(=O)[nH]2)cc1,> 100,100,> 100,<1
COc1ccc(CSc2nc(Cc3cccc4ccccc34)c(C(C)C)c(=O)[nH]2)cc1,0.21,37.4,> 37.4,178
COc1ccc(CSc2nc(Cc3ccc(Br)cc3)c(C)c(=O)[nH]2)cc1,> 290,> 290,> 290,–
COc1ccc(CSc2nc(Cc3ccccc3Br)c(C)c(=O)[nH]2)cc1,1.04,179,> 179,172
COc1ccc(CSc2nc(Cc3cc(C)cc(C)c3)c(C)c(=O)[nH]2)cc1,1.1,> 329,> 329,>299
Cc1cc(C)cc(Cc2nc(SCc3ccc([N+](=O)[O-])cc3)[nH]c(=O)c2C)c1,5.46,> 316,> 316,>58
COc1ccc(CSc2nc(Cc3cc(C(F)(F)F)cc(C(F)(F)F)c3)c(C)c(=O)[nH]2)cc1,> 256,> 256,> 256,–
CCc1c(Cc2cc(C)cc(C)c2)nc(SCc2ccc(OC)cc2)[nH]c1=O,0.12,> 317,> 317,>2642
CCc1c(Cc2ccc(Br)cc2)nc(SCc2ccc(OC)cc2)[nH]c1=O,> 281,> 281,> 281,–
CCc1c(Cc2ccccc2Br)nc(SCc2ccc([N+](=O)[O-])cc2)[nH]c1=O,0.74,> 272,> 272,>368
CCc1c(Cc2cccc(Br)c2)nc(SCc2ccc(OC)cc2)[nH]c1=O,0.28,201,> 201,718
CCc1c(Cc2ccc(-c3ccccc3)cc2)nc(SCc2ccc(OC)cc2)[nH]c1=O,> 194,194,> 194,<1
Cc1c(Cc2cc(C(F)(F)F)cc(C(F)(F)F)c2)nc(SCc2ccc([N+](=O)[O-])cc2)[nH]c1=O,> 248,> 248,> 248,–
CCc1c(Cc2cc(C)cc(C)c2)nc(SCc2ccccc2)[nH]c1=O,0.95,> 343,> 343,>361
CCc1c(Cc2cc(C(F)(F)F)cc(C(F)(F)F)c2)nc(SCc2ccc([N+](=O)[O-])cc2)[nH]c1=O,> 242,> 242,> 242,–
CCc1c(Cc2cc(C(F)(F)F)cc(C(F)(F)F)c2)nc(SCc2ccc(OC)cc2)[nH]c1=O,≥ 9.47,> 249,> 249,<=26
COc1ccc(CSc2nc(Cc3cccc(Br)c3)c(C)c(=O)[nH]2)cc1,6.42,> 290,> 290,>45
Cc1c(Cc2cccc(Br)c2)nc(SCc2ccc([N+](=O)[O-])cc2)[nH]c1=O,14.2,> 280,> 280,>20
Cc1c(Cc2ccccc2Br)nc(SCc2ccc([N+](=O)[O-])cc2)[nH]c1=O,1.46,≥ 246,> 246,>=168
CCc1c(Cc2cc(C)cc(C)c2)nc(SCc2ccc([N+](=O)[O-])cc2)[nH]c1=O,0.16,> 305,> 305,>1906
CCc1c(Cc2cccc3ccccc23)nc(SCc2ccc(OC)cc2)[nH]c1=O,1.32,261,> 227,198
CCc1c(Cc2cccc(Br)c2)nc(SCc2ccc([N+](=O)[O-])cc2)[nH]c1=O,1.34,187,> 187,139.6
CCc1c(Cc2ccccc2Br)nc(SCc2ccc(OC)cc2)[nH]c1=O,0.23,165,> 165,717
O=c1[nH]cnc2c1ncn2[C@H]1CC[C@@H](CO)O1 [DIDANOSINE],5.37,≥ 529,2.71,>=98
Cc1c(Sc2ccccc2)n(COCCO)c(=O)[nH]c1=O [HEPT],5.06,≤ 399,> 405,79
